Legend:
Assay type in all cases: functional
[1] = system: K562; assay: Cytotoxicity against human K562 cells assessed as cell growth at 10 uM after 48 hrs by SRB assay; conditions: K562, 48 h, read-out: Activity
Method in brief: (§1)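 NCI-60 single-dose screen. Cell lines grown in RPMI 1640 with 5% FBS and 2 mM L-glutamine, plated at 5000–40,000 cells/well according to doubling time, then preincubated 24 h at 37 °C in 5% CO2. Compounds dissolved in DMSO, tested at 10^-5 M for 48 h. Adherent cells fixed with cold TCA (10% final) and stained with 0.4% SRB in 1% acetic acid. Growth expressed as percent of untreated control.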

[2] = system: SR; assay: Cytotoxicity against human SR cells assessed as cell growth at 10 uM after 48 hrs by SRB assay; conditions: read-out: Activity
Method in brief: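 Leukemia line, NCI-60 single-dose screen at 10^-5 M. Cells are grown in RPMI 1640 with 5% FBS and 2 mM L-glutamine, plated by doubling time, and preincubated 24 h at 37 °C with 5% CO2. After 48 h drug exposure, settled cells are fixed with 80% TCA (final 16%) and stained with SRB. Percent growth is calculated against untreated control and time-zero plates.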

[3] = system: MCF7; assay: Cytotoxicity against human MCF7 cells assessed as cell growth at 10 uM after 48 hrs by SRB assay; conditions: MCF7, 48 h, read-out: Activity; method in brief: as §1
[4] = system: LOX IMVI; assay: Cytotoxicity against human LOXIMVI cells assessed as cell growth at 10 uM after 48 hrs by SRB assay; conditions: read-out: Activity; method in brief: as §1
[5] = system: 786-0; assay: Cytotoxicity against human 786-0 cells assessed as cell growth at 10 uM after 48 hrs by SRB assay; conditions: 786-0, 48 h, read-out: Activity; method in brief: as §1
[6] = system: PC-3; assay: Cytotoxicity against human PC3 cells assessed as cell growth at 10 uM after 48 hrs by SRB assay; conditions: PC-3, 48 h, read-out: Activity; method in brief: as §1
[7] = system: SF-539; assay: Cytotoxicity against human SF539 cells assessed as cell growth at 10 uM after 48 hrs by SRB assay; conditions: SF-539, 48 h, read-out: Activity; method in brief: as §1
[8] = system: HCT-15; assay: Cytotoxicity against human HCT15 cells assessed as cell growth at 10 uM after 48 hrs by SRB assay; conditions: HCT-15, 48 h, read-out: Activity; method in brief: as §1
[9] = system: HCC 2998; assay: Cytotoxicity against human HCC2998 cells assessed as cell growth at 10 uM after 48 hrs by SRB assay; conditions: HCC 2998, 48 h, read-out: Activity; method in brief: as §1
[10] = system: SK-OV-3; assay: Cytotoxicity against human SKOV3 cells assessed as cell growth at 10 uM after 48 hrs by SRB assay; conditions: SK-OV-3, 48 h, read-out: Activity; method in brief: as §1
[11] = system: M14; assay: Cytotoxicity against human M14 cells assessed as cell growth at 10 uM after 48 hrs by SRB assay; conditions: M14, 48 h, read-out: Activity; method in brief: as §1
[12] = system: A549; assay: Cytotoxicity against human A549 cells assessed as cell growth at 10 uM after 48 hrs by SRB assay; conditions: A549, 48 h, read-out: Activity; method in brief: as §1
[13] = system: A498; assay: Cytotoxicity against human A498 cells assessed as cell growth at 10 uM after 48 hrs by SRB assay; conditions: A498, 48 h, read-out: Activity; method in brief: as §1
[14] = system: SF-295; assay: Cytotoxicity against human SF295 cells assessed as cell growth at 10 uM after 48 hrs by SRB assay; conditions: SF-295, 48 h, read-out: Activity; method in brief: as §1
[15] = system: HT-29; assay: Cytotoxicity against human HT-29 cells assessed as cell growth at 10 uM after 48 hrs by SRB assay; conditions: HT-29, 48 h, read-out: Activity; method in brief: as §1
[16] = system: OVCAR-3; assay: Cytotoxicity against human OVCAR3 cells assessed as cell growth at 10 uM after 48 hrs by SRB assay; conditions: OVCAR-3, 48 h, read-out: Activity; method in brief: as §1
[17] = system: IGROV-1; assay: Cytotoxicity against human IGROV1 cells assessed as cell growth at 10 uM after 48 hrs by SRB assay; conditions: IGROV-1, 48 h, read-out: Activity; method in brief: as §1
[18] = system: SK-MEL-2; assay: Cytotoxicity against human SK-MEL-2 cells assessed as cell growth at 10 uM after 48 hrs by SRB assay; conditions: SK-MEL-2, 48 h, read-out: Activity; method in brief: as §1
[19] = system: CAKI-1; assay: Cytotoxicity against human CAKI-1 cells assessed as cell growth at 10 uM after 48 hrs by SRB assay; conditions: CAKI-1, 48 h, read-out: Activity; method in brief: as §1
[20] = system: BT-549; assay: Cytotoxicity against human BT549 cells assessed as cell growth at 10 uM after 48 hrs by SRB assay; conditions: BT-549, 48 h, read-out: Activity; method in brief: as §1
[21] = system: U-251; assay: Cytotoxicity against human U251 cells assessed as cell growth at 10 uM after 48 hrs by SRB assay; conditions: U-251, 48 h, read-out: Activity
Method in brief: (§2)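 NCI-60 single-dose screen at 10^-5 M. Adherent lines are grown in RPMI 1640 with 5% FBS and 2 mM L-glutamine, seeded at 5000–40,000 cells/well by doubling time, and preincubated 24 h at 37 °C in 5% CO2. Drug is added from DMSO stock diluted in medium, then 48 h. Cells are fixed in cold TCA (final 10%) for 60 min and stained with 0.4% SRB in 1% acetic acid. Growth is expressed as % of untreated control using time-zero plates.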

[22] = system: COLO 205; assay: Cytotoxicity against human COLO205 cells assessed as cell growth at 10 uM after 48 hrs by SRB assay; conditions: COLO 205, 48 h, read-out: Activity; method in brief: as §1
[23] = system: MDA-MB-468; assay: Cytotoxicity against human MDA-MB-468 cells assessed as cell growth at 10 uM after 48 hrs by SRB assay; conditions: MDA-MB-468, 48 h, read-out: Activity; method in brief: as §1
[24] = system: RPMI-8226; assay: Cytotoxicity against human RPMI8226 cells assessed as cell growth at 10 uM after 48 hrs by SRB assay; conditions: RPMI-8226, 48 h, read-out: Activity; method in brief: as §1
[25] = Cytotoxicity against human UO31 cells assessed as cell growth at 10 uM after 48 hrs by SRB assay; conditions: UO-31, 48 h, read-out: Activity; method in brief: as §2
[26] = system: SK-MEL-28; assay: Cytotoxicity against human SK-MEL-28 cells assessed as cell growth at 10 uM after 48 hrs by SRB assay; conditions: SK-MEL-28, 48 h, read-out: Activity; method in brief: as §1
[27] = system: ACHN; assay: Cytotoxicity against human ACHN cells assessed as cell growth at 10 uM after 48 hrs by SRB assay; conditions: read-out: Activity; method in brief: as §1
[28] = Cytotoxicity against human UACC257 cells assessed as cell growth at 10 uM after 48 hrs by SRB assay; conditions: UACC-257, 48 h, read-out: Activity; method in brief: as §2
[29] = system: NCI-H322M; assay: Cytotoxicity against human NCI-H322M cells assessed as cell growth at 10 uM after 48 hrs by SRB assay; conditions: read-out: Activity; method in brief: as §1
[30] = system: RXF 393; assay: Cytotoxicity against human RXF393 cells assessed as cell growth at 10 uM after 48 hrs by SRB assay; conditions: RXF 393, 48 h, read-out: Activity; method in brief: as §1
[31] = system: NCI-H226; assay: Cytotoxicity against human NCI-H226 cells assessed as cell growth at 10 uM after 48 hrs by SRB assay; conditions: NCI-H226, 48 h, read-out: Activity; method in brief: as §1

| Compound | growth at 10 µM [1] | growth at 10 µM [2] | growth at 10 µM [3] | growth at 10 µM [4] | growth at 10 µM [5] | growth at 10 µM [6] | growth at 10 µM [7] | growth at 10 µM [8] | growth at 10 µM [9] | growth at 10 µM [10] | growth at 10 µM [11] | growth at 10 µM [12] | growth at 10 µM [13] | growth at 10 µM [14] | growth at 10 µM [15] | growth at 10 µM [16] | growth at 10 µM [17] | growth at 10 µM [18] | growth at 10 µM [19] | growth at 10 µM [20] | other results |
| --- | --- | --- | --- | --- | --- | --- | --- | --- | --- | --- | --- | --- | --- | --- | --- | --- | --- | --- | --- | --- | --- |
| CC1=NN(c2cn3c(-c4ccccc4)csc3n2)C(=O)C1 | 83.4% | 84.5% | 89.6% | 90.8% | 96.6% | 77.6% | 89.7% | 96.7% | 97.3% | 88.9% | 100% | 101% | 96.6% | 69.4% | 106% | 99.8% | 88% | 102% | 79.9% | 89.7% | growth at 10 µM [21]: 90.7%; growth at 10 µM [22]: 102%; growth at 10 µM [23]: 114%; growth at 10 µM [24]: 94.2%; growth at 10 µM [25]: 59%; growth at 10 µM [26]: 102%; growth at 10 µM [27]: 91.2%; growth at 10 µM [28]: 102%; growth at 10 µM [29]: 92.1%; growth at 10 µM [30]: 109%; growth at 10 µM [31]: 101% |
| Cc1cc(C)n(-c2cn3c(-c4ccccc4)csc3n2)n1 | 76.8% | 80.9% | 88.7% | 91.9% | 98% | 88.7% | 94% | 95% | 105% | 89.9% | 95.4% | 99% | 111% | 77.5% | 97.6% | 101% | 76.5% | 97.6% | 77.4% | 95.3% | growth at 10 µM [21]: 94.7%; growth at 10 µM [22]: 106%; growth at 10 µM [23]: 102%; growth at 10 µM [24]: 93%; growth at 10 µM [25]: 59.2%; growth at 10 µM [26]: 102%; growth at 10 µM [27]: 83.8%; growth at 10 µM [28]: 105%; growth at 10 µM [29]: 91.1%; growth at 10 µM [30]: 93.4%; growth at 10 µM [31]: 88.3% |
| CC1=NN(c2cn3c(-c4ccc(Cl)cc4)csc3n2)C(=O)C1 | 71.4% | 73.3% | 93.5% | 96.8% | 94.1% | 79.4% | 94.7% | 88.7% | 100% | 100% | 96.2% | 79.6% | 74.1% | 85.6% | 85.7% | 106% | 99.3% | 104% | 79.3% | 101% | growth at 10 µM [21]: 91.7%; growth at 10 µM [22]: 103%; growth at 10 µM [23]: 97.9%; growth at 10 µM [24]: 75.9%; growth at 10 µM [25]: 80.9%; growth at 10 µM [26]: 96.3%; growth at 10 µM [27]: 89.1%; growth at 10 µM [28]: 94.9%; growth at 10 µM [29]: 99.8%; growth at 10 µM [30]: 104%; growth at 10 µM [31]: 95.4% |
| Cc1cc(C)n(-c2cn3c(-c4ccc(Cl)cc4)csc3n2)n1 | 83.1% | 65.8% | 85.1% | 91.9% | 102% | 79.1% | 104% | 95.5% | 102% | 93.4% | 101% | 85.8% | 85.7% | 82.5% | 87% | 107% | 108% | 113% | 78.6% | 113% | growth at 10 µM [21]: 87.8%; growth at 10 µM [22]: 100%; growth at 10 µM [23]: 88.5%; growth at 10 µM [24]: 68.2%; growth at 10 µM [25]: 89.6%; growth at 10 µM [26]: 97.9%; growth at 10 µM [27]: 91%; growth at 10 µM [28]: 104%; growth at 10 µM [29]: 91%; growth at 10 µM [30]: 93.5%; growth at 10 µM [31]: 81.5% |
| O=C1CC(=O)N(c2cn3c(-c4ccc(Cl)cc4)csc3n2)N1 | 88.1% | 74% | 89% | 96.5% | 96.4% | 90% | 101% | 92.9% | 102% | 103% | 100% | 88.9% | 75.2% | 84.4% | 91.3% | 110% | 117% | 101% | 78.9% | 95.3% | growth at 10 µM [21]: 91.9%; growth at 10 µM [22]: 101%; growth at 10 µM [23]: 104%; growth at 10 µM [24]: 85%; growth at 10 µM [25]: 111%; growth at 10 µM [26]: 95.7%; growth at 10 µM [27]: 102%; growth at 10 µM [28]: 103%; growth at 10 µM [29]: 83.3%; growth at 10 µM [30]: 112%; growth at 10 µM [31]: 103% |

Reference: ChEMBL document CHEMBL3120060, “Synthesis, in vitro anticancer evaluation and in silico studies of novel imidazo[2,1-b]thiazole derivatives bearing pyrazole moieties” (2014)
